Converted amounts (≈) assume the structure as drawn. The source made the active and inactive calls. The rule behind the calls is not given here.
Legend:
Mus musculus [1] = experiment: Effect on the survival rate of mouse infected with herpes genitalis (HSV-2) administered intravaginally at 2% dosage twice in a day; assay type: functional
How it was run: (§1)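 HSV-2 mouse genital model, infected intravaginally. Drug prepared in water + 1% gum tragacanth and given intravaginally b.i.d. via saturated cotton tampons, starting 4 h postinfection. Tampons were re-dosed with 0.02 mL 6 h after insertion and replaced daily. Test ended at day 14, with survivors assigned survival time >14 days. Read-out: % survival and average survival time.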

Mus musculus [2] = experiment: Effect on the survival rate of mouse infected with herpes genitalis (HSV-2) administered intravaginally at 5% dosage twice in a day; assay type: functional; how it was run: as §1
Human alphaherpesvirus 2 [3] = experiment: Tested in vitro for minimum inhibitory activity against Herpes simplex virus type -2 (HSV-2); assay type: functional
Human alphaherpesvirus 2 [4] = experiment: Tested in vitro for minimum inhibitory activity against Herpes simplex virus type -2 (HSV-2); Inactive; assay type: functional, organism-based

`O=c1[nH]c(=O)n([C@H]2C[C@H](O)[C@@H](CO)O2)cc1I` [IDOXURIDINE] was tested, and the Average survival (Mus musculus [1]) was >11 days, the Survival (Mus musculus [1]) was 40% and the Average survival (Mus musculus [2]) was >9 days. It also gave a Survival (Mus musculus [2]) of 10%.

Work on `CCCn1nc(C)c(CCCCCCOc2ccc(OC)cc2Cl)c1C` yielded an MIC (Human alphaherpesvirus 2 [3]) of 1.5 µg/mL (≈ 3.96 µM).

`CCc1n[nH]c(CC)c1CCCCCCOc1ccc([S+](C)[O-])cc1Cl` (centres undefined) was tested, and the MIC (Human alphaherpesvirus 2 [3]) was 3 µg/mL (≈ 7.56 µM).

In the case of `CCc1nn(C(=O)CCCN2CCOCC2)c(CC)c1CCCCCCOc1ccc(OC)cc1Cl`, the MIC (Human alphaherpesvirus 2 [3]) is reported as 3 µg/mL (≈ 5.77 µM).

With `CCc1n[nH]c(CC)c1CCCCCCOc1ccc(SC)cc1Cl` the MIC (Human alphaherpesvirus 2 [4]) was “inactive”.

`CCOC(=O)Cn1nc(CC)c(CCCCCCOc2ccc(OC)cc2Cl)c1CC` showed an MIC (Human alphaherpesvirus 2 [3]) of 6 µg/mL (≈ 13.3 µM).

In the case of `CCc1n[nH]c(CC)c1CCCCCCOc1ccc(OC)cc1`, the MIC (Human alphaherpesvirus 2 [4]) is reported as “inactive”.

With `CCc1nn(-c2ccccn2)c(CC)c1CCCCCCOc1ccc(OC)cc1Cl` the MIC (Human alphaherpesvirus 2 [3]) was 6 µg/mL (≈ 13.6 µM).

In the case of `Nc1ncnc2c1ncn2[C@@H]1O[C@H](CO)[C@@H](O)[C@@H]1O` [VIDARABINE], the Average survival (Mus musculus [1]) is reported as >9 days, the Survival (Mus musculus [1]) is reported as 10% and the Average survival (Mus musculus [2]) is reported as >13 days. For the same compound, the Survival (Mus musculus [2]) was 60%.

`CCc1n[nH]c(CC)c1CCCCOc1ccc(OC)cc1Cl` was tested, and the MIC (Human alphaherpesvirus 2 [3]) was 6 µg/mL (≈ 17.8 µM).

`CCc1n[nH]c(CC)c1CCCCCCOc1ccc(Br)cc1` was tested, and the MIC (Human alphaherpesvirus 2 [4]) was “inactive”.

In the case of `CCc1n[nH]c(CC)c1CCCCCCCOc1ccc(OC)cc1Cl`, the MIC (Human alphaherpesvirus 2 [3]) is reported as 6 µg/mL (≈ 15.8 µM).

`CCc1nn(CCN(C)C)c(CC)c1CCCCCCOc1ccc(OC)cc1Cl` showed an MIC (Human alphaherpesvirus 2 [3]) of 6 µg/mL (≈ 13.8 µM).

`COc1ccc(OCCCCCCc2c(C)nn(C)c2C)c(Cl)c1` gave an MIC (Human alphaherpesvirus 2 [3]) of 0.7 µg/mL (≈ 1.99 µM).

With `CCc1nn(CC(F)(F)F)c(CC)c1CCCCCCOc1ccc(OC)cc1Cl` the MIC (Human alphaherpesvirus 2 [4]) was “inactive”.

With `CCc1nn(C(C)=O)c(CC)c1CCCCCCOc1ccc(OC)cc1Cl` the MIC (Human alphaherpesvirus 2 [4]) was “inactive”.

For `COc1ccc(OCCCCCCc2c(C)n[nH]c2C)c(Cl)c1`, the MIC (Human alphaherpesvirus 2 [3]) was 3 µg/mL (≈ 8.91 µM).

With `CCc1nn(C)c(CC)c1CCCCCCOc1ccc(OC)cc1Cl` the MIC (Human alphaherpesvirus 2 [3]) was 6 µg/mL (≈ 15.8 µM).

From ChEMBL document CHEMBL1121642, “Synthesis and antiherpetic activity of some 4-[(aryloxy)alkyl]pyrazoles” (1981)
